Data on nine compounds can be found in ChEMBL document CHEMBL4431393, “Polar Recognition Group Study of Keap1-Nrf2 Protein-Protein Interaction Inhibitors” (ACS Med Chem Lett, 2016).

In brackets after ≈: the same amount, converted by molar mass.

Data set [1] in a line: Partition coefficient, logD of the compound at pH 7.4 by Avdeef-Bucher potentiometric titration method. The data set is classed as physicochemical. To be noted: octanol/water.
A further data set concerns the target Keap1/Nrf2 (Homo sapiens, UniProt Q14145). The data set can be described thus: Inhibition of Keap1 Kelch domain/FITC-9mer Nrf2 (unknown origin) interaction after 30 mins by fluorescence polarization assay. The format is protein assay. A general note: Polarisation of emitted light reports the rotation of a fluorescent probe.
The nature of data set [2]: Intrinsic solubility of the compound at pH 7.4 by potentiometric acid-base titration method. The data set is classed as physicochemical. The conditions noted are these: buffer, read-out: Intrinsic_solubility.
Data set [3] is described as follows: Dissociation constant, pKa of the compound by Avdeef-Bucher potentiometric titration method. The format is physicochemical.
Data set [4] can be described thus: Permeability of the compound at pH 7.4 by PAMPA method. The data set is classed as ADME. To be noted: read-out: permeability. The method in brief: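 Effective permeability coefficients (Pe) were determined by a standard parallel artificial membrane permeability assay run on an automated PAMPA instrument. This reads out passive transcellular diffusion.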

Sequence of Keap1/Nrf2 (Q16236 whole entry, the tested form may be a part): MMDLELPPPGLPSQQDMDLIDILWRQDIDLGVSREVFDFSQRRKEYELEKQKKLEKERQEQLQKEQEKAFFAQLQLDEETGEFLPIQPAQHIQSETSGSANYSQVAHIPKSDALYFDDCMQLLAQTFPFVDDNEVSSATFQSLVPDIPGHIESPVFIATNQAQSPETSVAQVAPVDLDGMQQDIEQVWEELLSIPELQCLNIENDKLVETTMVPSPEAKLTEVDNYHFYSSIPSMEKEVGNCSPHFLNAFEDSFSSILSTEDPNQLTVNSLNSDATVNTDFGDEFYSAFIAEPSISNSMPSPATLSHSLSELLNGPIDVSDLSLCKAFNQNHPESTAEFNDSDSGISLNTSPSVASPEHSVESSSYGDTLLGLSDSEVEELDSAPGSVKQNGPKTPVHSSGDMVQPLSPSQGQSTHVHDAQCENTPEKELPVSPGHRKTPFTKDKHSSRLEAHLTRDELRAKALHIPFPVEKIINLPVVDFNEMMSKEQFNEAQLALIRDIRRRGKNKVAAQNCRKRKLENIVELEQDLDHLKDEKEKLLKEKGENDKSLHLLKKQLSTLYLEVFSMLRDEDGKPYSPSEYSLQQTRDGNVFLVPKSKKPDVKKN
Sequence of Keap1/Nrf2 (Q14145 whole entry, the tested form may be a part): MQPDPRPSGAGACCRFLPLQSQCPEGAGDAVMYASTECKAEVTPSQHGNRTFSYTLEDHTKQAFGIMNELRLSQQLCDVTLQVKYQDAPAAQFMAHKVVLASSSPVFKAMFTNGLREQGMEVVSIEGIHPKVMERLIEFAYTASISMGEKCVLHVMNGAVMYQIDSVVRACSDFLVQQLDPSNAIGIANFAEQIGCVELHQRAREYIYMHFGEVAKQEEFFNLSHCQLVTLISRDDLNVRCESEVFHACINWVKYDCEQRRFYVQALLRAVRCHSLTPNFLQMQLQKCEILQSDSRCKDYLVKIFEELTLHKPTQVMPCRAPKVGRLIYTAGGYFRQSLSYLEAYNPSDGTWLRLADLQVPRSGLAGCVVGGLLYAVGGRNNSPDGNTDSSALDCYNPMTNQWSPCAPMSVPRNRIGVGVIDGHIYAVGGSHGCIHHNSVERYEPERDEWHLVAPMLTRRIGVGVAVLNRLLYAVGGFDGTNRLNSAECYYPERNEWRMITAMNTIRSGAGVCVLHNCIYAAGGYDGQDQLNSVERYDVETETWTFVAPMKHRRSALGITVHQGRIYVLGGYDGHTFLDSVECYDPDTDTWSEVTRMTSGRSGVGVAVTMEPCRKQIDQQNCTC

On to `CC(=O)Nc1ccc(S(=O)(=O)N(Cc2c[nH]nn2)c2ccc(N(Cc3c[nH]nn3)S(=O)(=O)c3ccc(NC(C)=O)cc3)c3ccccc23)cc1`, for which the logD (usually lipophilicity at a set pH, counting ionised and neutral species) in data set [1] is 3.01. Moreover, at Keap1/Nrf2, the IC50 (usually the concentration at which inhibition is half-maximal) is 0.609 µM. The solubility in data set [2] turned out to be 698 µg/mL (≈ 976 µM). The pKa (commonly the negative logarithm of the acid dissociation constant) in data set [3] was determined as 9.67.
In data set [1], `CC(=O)Nc1ccc(S(=O)(=O)N(Cc2nn[nH]n2)c2ccc(N(Cc3nn[nH]n3)S(=O)(=O)c3ccc(NC(C)=O)cc3)c3ccccc23)cc1` registered a logD of 2.31. Moreover, the Papp in data set [4] worked out at 42.3 ×10⁻⁶ cm/s. In data set [2], the solubility came out at 3500 µg/mL (≈ 4880 µM). The compound further showed a pKa in data set [3] of 5.12.
In turn, `C#CCN(c1ccc(N(CC#C)S(=O)(=O)c2ccc(NC(C)=O)cc2)c2ccccc12)S(=O)(=O)c1ccc(NC(C)=O)cc1` came in with a log distribution coefficient (logD) in data set [1] of 4.75. The same compound yielded a concentration for half-maximal inhibition (IC50) against Keap1/Nrf2 greater than 50 µM. The solubility in data set [2] amounted to 11.2 µg/mL (≈ 17.8 µM). In data set [3], this compound had a pKa of 10.7.
In the same order, the values of `CC(=O)Nc1ccc(S(=O)(=O)N(CC(N)=O)c2ccc(N(CC(N)=O)S(=O)(=O)c3ccc(NC(C)=O)cc3)c3ccccc23)cc1` are 3.21, greater than 50 µM, 388 µg/mL (≈ 583 µM) and 9.8.
Take `COC(=O)CN(c1ccc(N(CC(=O)OC)S(=O)(=O)c2ccc(NC(C)=O)cc2)c2ccccc12)S(=O)(=O)c1ccc(NC(C)=O)cc1`: the logD in data set [1] stood at 3.91. In addition, on Keap1/Nrf2, the IC50 was greater than 50 µM. Also, the solubility in data set [2] is 36.4 µg/mL (≈ 52.2 µM). Moreover, the pKa in data set [3] came to 10.5.
Consider `CC(=O)Nc1ccc(S(=O)(=O)N(CC#N)c2ccc(N(CC#N)S(=O)(=O)c3ccc(NC(C)=O)cc3)c3ccccc23)cc1`, for which, in data set [1], the log distribution coefficient (logD) is 4.65. This compound also yielded a half-maximal inhibitory concentration (IC50) against Keap1/Nrf2 greater than 50 µM. In addition, the solubility in data set [2] turned out to be 14.1 µg/mL (≈ 22.4 µM). In data set [3], this compound registered a pKa of 10.5.
Taken in the same sequence, the figures for `CC(=O)Nc1ccc(S(=O)(=O)N(CC(=O)NO)c2ccc(N(CC(=O)NO)S(=O)(=O)c3ccc(NC(C)=O)cc3)c3ccccc23)cc1` were 2.87, 2.6 µM, 942 µg/mL (≈ 1350 µM) and 8.12.
Regarding `CC(=O)Nc1ccc(S(=O)(=O)N(CC(=O)O)c2ccc(N(CC(=O)O)S(=O)(=O)c3ccc(NC(C)=O)cc3)c3ccccc23)cc1`, in data set [4], the Papp is 0.265 ×10⁻⁶ cm/s. The solubility in data set [2] was determined as 5000 µg/mL (≈ 7480 µM). This compound registered a pKa in data set [3] of 4.79.
`CC(=O)Nc1ccc(S(=O)(=O)N(CCO)c2ccc(N(CCO)S(=O)(=O)c3ccc(NC(C)=O)cc3)c3ccccc23)cc1`: the logD in data set [1] was found to be 2.99. Moreover, the IC50 against Keap1/Nrf2 was greater than 50 µM. Further, the solubility in data set [2] came out at 655 µg/mL (≈ 1020 µM). In data set [3], the pKa was found to be 10.8.
